Series [1] is filed under the species Chlorocebus aethiops. As to the kind of experiment: Selectivity index, ratio of IC50 for African green monkey SOAT1 isolated from CHO cell microsomes to IC50 for African green monkey SOAT2 isolated from CHO cell microsomes. The procedure, abridged:
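Microsomes were made by homogenizing SOAT1- or SOAT2-CHO cells in sucrose/KCl/KH2PO4/EDTA buffer (pH 7.2) and pelleting at 100,000 × g, 1 h, 4 °C. They were incubated with fatty-acid-free BSA and compound in methanol, and the reaction was started with [1-14C]oleoyl-CoA for 5 min at 37 °C. It was stopped with CHCl3:MeOH 2:1, and [14C]CE was measured by TLC radioimaging. Values are mean ± SD, n = 3. SI = log(IC50 SOAT1/IC50 SOAT2).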

Series [2] addresses T1, Sterol O-acyltransferase 2 (Chlorocebus aethiops, UniProt O77759).
T1 sequence (O77759 whole entry): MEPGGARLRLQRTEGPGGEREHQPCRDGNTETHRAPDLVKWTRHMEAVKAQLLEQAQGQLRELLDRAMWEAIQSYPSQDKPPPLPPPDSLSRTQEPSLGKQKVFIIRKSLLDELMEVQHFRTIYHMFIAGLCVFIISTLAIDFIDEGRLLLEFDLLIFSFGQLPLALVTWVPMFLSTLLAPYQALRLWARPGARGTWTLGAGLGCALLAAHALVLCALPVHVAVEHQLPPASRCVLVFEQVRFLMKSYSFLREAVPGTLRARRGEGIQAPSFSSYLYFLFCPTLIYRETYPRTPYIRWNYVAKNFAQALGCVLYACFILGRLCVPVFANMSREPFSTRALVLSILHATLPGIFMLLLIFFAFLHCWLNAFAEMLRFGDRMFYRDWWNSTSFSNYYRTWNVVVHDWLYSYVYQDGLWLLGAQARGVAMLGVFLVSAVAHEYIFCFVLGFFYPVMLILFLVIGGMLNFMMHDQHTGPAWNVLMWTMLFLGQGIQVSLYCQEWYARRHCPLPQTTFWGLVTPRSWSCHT
Put plainly: Inhibition of African green monkey SOAT2 expressed in CHO cells assessed as decrease in [14C]CE synthesis from [14C]oleic acid after 6 hrs. The class given is cell-based.

The species named for series [3] is Chlorocebus aethiops. Put plainly: Selectivity index, ratio of IC50 for African green monkey SOAT1 expressed in CHO cells to IC50 for African green monkey SOAT2 expressed in CHO cells. Type of series: cell-based. The method, boiled down:
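Monolayers of SOAT1- or SOAT2-CHO cells (≥80% confluent, overnight recovery) got CH3OH compound stocks (0–1 mg/mL) plus [14C]oleic acid (1 nmol, 1.85 kBq) for 6 h at 37 °C. Cells were SDS-lysed and Bligh–Dyer extracted, and [14C]CE was quantified by TLC radioimaging as percent of control. IC50s came from triplicate experiments, mean ± SD. SI = log(IC50 SOAT1/IC50 SOAT2).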

Series [4] deals with CHO. Put plainly: Effect on cell morphology in CHO cells expressing African green monkey SOAT2 up to 21 to 23 uM. The note with it: chinese hamster. Type of series: ADME, cell-based, Cricetulus griseus.
Series [5] relates to CHO. As to the kind of experiment: Effect on phospholipid synthesis in CHO cells expressing African green monkey SOAT1 up to 21 to 23 uM. Type of series: ADME, cell-based, Cricetulus griseus. The note with it: chinese hamster. The method, boiled down:
(§1)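 SOAT1- or SOAT2-expressing CHO cells were grown in Ham's F-12 with MEM vitamins, geneticin (300 μg/mL) and 10% heat-inactivated FBS at 37 °C, 5% CO2. Cells were seeded at 1.25 × 10⁵/well, recovered overnight, and used at ≥80% confluence. Compound stocks in CH3OH (0–1 mg/mL) were added with [14C]oleic acid (1 nmol) for 6 h. Lipids were Bligh–Dyer extracted, and [14C]PL was resolved by TLC and imaged.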

Series [6] deals with T1, Sterol O-acyltransferase 2. As to the kind of experiment: Inhibition of African green monkey SOAT2 isolated from CHO cell microsomes assessed as decrease in [14C]CE synthesis from [1-14C]oleoyl-CoA after 5 mins.
In series [7] the test system is CHO. Put plainly: Effect on phospholipid synthesis in CHO cells expressing African green monkey SOAT2 up to 21 to 23 uM. Type of series: ADME, cell-based, Cricetulus griseus. The settings on record: chinese hamster. The procedure, abridged:
as §1

For series [8], the target named is T2, Sterol O-acyltransferase 1 (Chlorocebus aethiops, UniProt O77760).
T2 sequence (O77760 whole entry): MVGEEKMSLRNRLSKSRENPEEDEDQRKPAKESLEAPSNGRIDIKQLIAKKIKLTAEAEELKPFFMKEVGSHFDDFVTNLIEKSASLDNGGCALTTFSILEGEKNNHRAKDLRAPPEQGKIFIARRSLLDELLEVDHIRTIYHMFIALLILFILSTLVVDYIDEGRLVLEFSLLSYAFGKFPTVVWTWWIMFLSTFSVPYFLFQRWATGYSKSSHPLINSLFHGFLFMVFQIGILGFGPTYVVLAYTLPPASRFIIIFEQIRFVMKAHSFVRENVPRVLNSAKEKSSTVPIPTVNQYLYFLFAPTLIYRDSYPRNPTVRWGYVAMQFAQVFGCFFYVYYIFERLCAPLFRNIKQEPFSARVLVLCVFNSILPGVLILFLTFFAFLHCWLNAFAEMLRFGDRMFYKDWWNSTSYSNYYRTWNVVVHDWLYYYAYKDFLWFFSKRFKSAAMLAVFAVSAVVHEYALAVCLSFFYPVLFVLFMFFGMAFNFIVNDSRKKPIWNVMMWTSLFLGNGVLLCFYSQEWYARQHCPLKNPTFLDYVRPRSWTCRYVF
Put plainly: Inhibition of African green monkey SOAT1 isolated from CHO cell microsomes assessed as decrease in [14C]CE synthesis from [1-14C]oleoyl-CoA after 5 mins.

Series [9] relates to CHO. As to the kind of experiment: Effect on cell morphology in CHO cells expressing African green monkey SOAT1 up to 21 to 23 uM. The class given is ADME, cell-based, Cricetulus griseus. The settings on record: chinese hamster.
Series [10] deals with T2, Sterol O-acyltransferase 1. As to the kind of experiment: Inhibition of African green monkey SOAT1 expressed in CHO cells assessed as decrease in [14C]CE synthesis from [14C]oleic acid after 6 hrs. The class given is cell-based.

A word on the IC50: it is the point on the concentration scale where inhibition reaches its midpoint.

Turning to `CCC(=O)[C@H](C[C@H](C)C(Cl)(Cl)Cl)NC(=O)/C=C/[C@H](C)C(Cl)(Cl)Cl`, the -log(RatioIC50) was 0.51 in the series listed under Chlorocebus aethiops [1] and 0.3 in the series filed under Chlorocebus aethiops [3]. Besides, the IC50 in series [2] turned out to be 2400 nM; in series [6] it was 3200 nM; in [8], 1000 nM; in [10], 1200 nM. The Activity result in the series with CHO [4], in the series with CHO [5], in the series with CHO [7] and in the series on CHO [9] was “Non-Toxic” each time.

On to `C[C@@H](C[C@H]1C(=O)N(C)[C@@H](C[C@H](C)C(Cl)(Cl)Cl)C(=O)N1C)C(Cl)(Cl)Cl`, for which the -log(RatioIC50) in the series filed under Chlorocebus aethiops [1] came out at 0.4. Besides, the IC50 in series [2] stood at 4200 nM; in [6] it was 5300 nM; in [8] it was 2100 nM; in [10], 5200 nM. Also, the log(RatioIC50) in the series listed under Chlorocebus aethiops [3] worked out at 0.092. The Activity entry in the series with CHO [4], in the series on CHO [5], with CHO [7] and in the series on CHO [9] was “Non-Toxic” in each case.

Regarding `CCC(=O)[C@H](C[C@H](C)C(Cl)(Cl)Cl)NC(=O)[C@H](C[C@H](C)C(Cl)(Cl)Cl)N(C)C`, the -log(RatioIC50) in the series listed under Chlorocebus aethiops [1] was 0.57; in the series filed under Chlorocebus aethiops [3], 0.56. The IC50 in [2] turned out to be 2800 nM; in series [6], 860 nM; in series [8] it was 230 nM; in series [10], 780 nM. The Activity entry with CHO [4], in the series with CHO [5], in the series with CHO [7] and with CHO [9] was “Non-Toxic” throughout.

(Values after ChEMBL document CHEMBL4219214, “Callyspongiamides A and B, sterol O-acyltransferase inhibitors, from the Indonesian marine sponge Callyspongia sp” (Bioorg Med Chem Lett, 2018).)
